An excerpt weighted towards active compounds, which were near 2.9% of everything screened.
TRPC6 inhibitor – mouse TRPC6 channel inhibitors, primary screen, cell-based, HEK293, membrane potential dye | Short transient receptor potential channel 6 (Mus musculus), Q61143 | ACh-evoked depolarization; stronger effect = lower value | B-score at 10 µM | 310,000 compounds, 1.1% hits;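 active means B-score under library mean minus 3 SD, initial fluorescence not abnormally high, positive integrated signal ratio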;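 further: B-score derived from integrated fluorescence ratio over the kinetic read; more negative B-score means stronger inhibition of depolarization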
Target sequence (Q61143 whole entry, looked up): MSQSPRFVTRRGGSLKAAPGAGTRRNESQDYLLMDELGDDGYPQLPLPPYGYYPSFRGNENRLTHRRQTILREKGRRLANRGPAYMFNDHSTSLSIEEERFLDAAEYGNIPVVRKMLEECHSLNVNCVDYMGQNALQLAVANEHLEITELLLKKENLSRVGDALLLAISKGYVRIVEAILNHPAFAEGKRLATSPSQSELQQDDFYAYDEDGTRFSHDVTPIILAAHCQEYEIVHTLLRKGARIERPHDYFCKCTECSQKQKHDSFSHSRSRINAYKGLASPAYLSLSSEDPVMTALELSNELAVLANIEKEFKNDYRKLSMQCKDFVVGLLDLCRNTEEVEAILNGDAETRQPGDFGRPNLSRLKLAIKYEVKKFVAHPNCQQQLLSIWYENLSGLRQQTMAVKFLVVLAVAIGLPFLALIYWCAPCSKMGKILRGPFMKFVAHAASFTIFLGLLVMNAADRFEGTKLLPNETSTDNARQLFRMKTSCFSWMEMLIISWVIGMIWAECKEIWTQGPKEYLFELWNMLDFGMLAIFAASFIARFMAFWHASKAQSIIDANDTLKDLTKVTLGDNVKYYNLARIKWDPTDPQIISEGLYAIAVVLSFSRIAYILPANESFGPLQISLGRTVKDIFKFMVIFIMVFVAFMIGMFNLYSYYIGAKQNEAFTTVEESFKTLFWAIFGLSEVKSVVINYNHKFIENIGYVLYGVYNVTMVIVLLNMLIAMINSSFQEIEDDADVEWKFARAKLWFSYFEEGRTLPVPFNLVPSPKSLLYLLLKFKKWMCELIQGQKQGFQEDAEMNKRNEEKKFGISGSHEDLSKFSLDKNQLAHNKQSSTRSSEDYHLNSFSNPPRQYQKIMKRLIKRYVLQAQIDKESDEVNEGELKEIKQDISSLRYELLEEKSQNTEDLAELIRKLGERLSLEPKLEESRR
TRPC6 activator – mouse TRPC6 channel activators, primary screen, cell-based, HEK293, membrane potential dye. HEK293-TRPC6 membrane potential dye fluorescence; stronger effect = higher value. 310,000 compounds, 0.13% hits. B-score at 10 µM. Short transient receptor potential channel 6 (Mus musculus), Q61143;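 active means B-score of the integrated fluorescence ratio above library mean plus 3 SD, and starting fluorescence ratio within library mean plus 5 SD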;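 further: higher score means more depolarization so channel activation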
TRPC4 block – inhibitors of mouse TRPC4 channel, primary screen, Fluo4 calcium, HEK293 TRPC4beta/mu-opioid cells. 300,000 compounds, 0.39% hits. AID 2247, 2010. Short transient receptor potential channel 4 (Mus musculus), Q9QUQ5. DAMGO-evoked Fluo4 calcium flux; stronger effect = lower value. B-score at 10 µM;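 active means B-score over 3 SD under the library average, no early fluorescence shift, positive overall ratio signal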
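Material: HEK293 cells with stable TRPC4beta plus mu-opioid receptor expression; probe or stimulus: DAMGO in two steps, submaximal then maximal; technique: Fluo4 calcium fluorescence by kinetic imaging, 5 s 1 Hz baseline; measure: integrated fluorescence ratio relative to baseline, converted to per-well B score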
TRPC4 act – activators of mouse TRPC4 channel, primary screen, Fluo4 calcium, HEK293 TRPC4beta/mu-opioid cells; Short transient receptor potential channel 4 (Mus musculus), Q9QUQ5; B-score at 10 µM; 310,000 compounds, 0.49% hits; Fluo4 calcium fluorescence; stronger effect = higher value;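 active means B-score above 5 SD of library B-scores, and initial fluorescence ratio not above library mean plus 5 SD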;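 further: positive B-score marks a calcium rise read as TRPC4 activation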
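Assay system: HEK293 stable line with TRPC4beta plus mu-opioid receptor. Times: dye 45 min RT, read 110 s. Measured by: kinetic Fluo4 calcium fluorescence. Measure: B score of integrated ratio. Controls: assay buffer as low control, maximal DAMGO as high control.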
TRPC4 potent – positive allosteric modulators of TRPC4, primary screen, cell-based, mouse TRPC4beta, HEK293 mu-opioid, Fluo-4 calcium; DAMGO EC20, Fluo-4 Ca2+ flux; stronger effect = higher value; B-score at 10 µM; 310,000 compounds, 0.42% hits; AID 2227, 2009;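 active means B-score of calcium response area above 5 SD of library B-scores, with initial fluorescence ratio within 5 SD of library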
Kir21 block – inhibitors of mouse Kir2.1 inward-rectifier potassium channel | AID 1672, 2009 | B-score at 10 µM | HEK293-Kir2.1, FluxOR thallium flux fluorescence; stronger effect = lower value | 310,000 compounds, 0.85% hits | Inward rectifier potassium channel 2 (Mus musculus), P35561;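 active means fluorescence ratio B-score at or below minus 3 SD of library scores, with starting-brightness B-score within 2 SD, cut at about -4.2 in these data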;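 further: channel flux triggered by added potassium and thallium sulfate stimulus; B-score of peak minus minimum fluorescence over baseline after thallium stimulus; more negative B-score means stronger Kir2.1 block with less thallium influx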
Each line names hits and unclear results; the compound was inactive in the other large screens.

CCCCc1cc(O)c(CCCC)c(O)c1	TRPC4 act 65, TRPC4 potent 11
Cc1[nH]c2ccccc2c1C(=O)CSc1ccc(F)cc1	none
CCc1sc(C(C2C(=O)CC(C)(C)CC2=O)C2C(=O)CC(C)(C)CC2=O)cc1[N+](=O)[O-]	TRPC4 act 95
COc1ccc(OC)c2c(C)cc(N3CCN(C(=O)c4ccc(C)cc4)CC3)nc12	none
CCc1ccc(CN(C)CC(O)COc2cccc3ccccc23)cc1 (configuration not stated)	Kir21 block -16.3
O=C(Oc1ccc(C(=S)N2CCOCC2)cc1Br)c1ccccc1F	Kir21 block -6.3
OCCCc1nc2ccccc2n1CCc1ccccc1	none (no result: TRPC4 block)
C(=C\c1ccccc1)/CSc1nnc(-c2ccccc2)n1Cc1ccco1	Kir21 block -5.43
COc1ccc(CN2C(=O)c3ccccc3C2C(=O)NC2CCC(C)CC2)c(OC)c1 (configuration not stated)	none
Cc1sc2ncnc(N3CCC(C(=O)Nc4ccc(Cl)cc4Cl)CC3)c2c1C	none
CSCCC(NC(=O)c1ccco1)C(=O)OC(C)C(=O)NC(=O)NC1CCCCC1 (configuration not stated)	TRPC4 act 70
Cc1ccc(C)c(N(CC(=O)NCc2ccccc2)C(=O)c2csnn2)c1	none
CCCCN(C)C(=O)c1cn(C)c2ccc(S(=O)(=O)N(C)C)cc2c1=O	TRPC4 potent 14
C=CCc1cc(C)ccc1OCCn1ccnc1	none
C=CCn1c(Cc2cccs2)nnc1SC/C=C/c1ccccc1	Kir21 block -15
COc1ccc(C(CNC(=O)c2cccc(NS(=O)(=O)c3ccc(Br)cc3)c2)N(C)C)cc1 (configuration not stated)	TRPC4 act 154
COc1cccc(/C=N/NC(=S)NC2CC3CC2C2C=CCC32)c1O (configuration not stated)	none
CCOC(=O)c1ccc(COc2ccc(C(C)C)cc2)o1	none
COc1ccc(CCNC(=O)/C(=C/c2cccnc2)NC(=O)c2ccccc2)cc1	none
Cc1ccc(C(C)C)c(OCC(O)CN(C)Cc2ccccc2)c1 (configuration not stated)	Kir21 block -9.73
O=C(Nc1cccc(C(F)(F)F)c1)c1cccc(NS(=O)(=O)c2ccc(Br)c(C(=O)O)c2)c1	none
CN(C)S(=O)(=O)c1ccc(Cl)c(NC(=O)COC(=O)[C@@H]2CCCN2C(=O)c2cccs2)c1	none
CCN1CCN(S(=O)(=O)c2c(C)cc(C)cc2C)CC1	TRPC4 potent 21
CCN(CC)CCNC(=O)C1(O)c2cc(Br)ccc2NC(=O)N1c1cccc(OC)c1 (configuration not stated)	none
O/N=C/c1cn(-c2ccccc2)nc1-c1ccc2c(c1)OCCO2	TRPC4 potent 24
CC1CC(=O)c2c(cc3c(-c4c(O)cc(O)c5c(O)c6c(cc45)OC(C)CC6=O)c(O)cc(O)c3c2O)O1 (configuration not stated)	TRPC6 activator 42.5
Nc1c2c(nc3ccc(Br)cc13)N(C1CCCCC1)CC2	TRPC6 inhibitor -7.4, TRPC6 activator 18
Cc1ccc(C2(CCNCc3ccco3)CCOC(C(C)C)C2)cc1 (configuration not stated)	Kir21 block -4.3
O=C(c1ccc(S(=O)(=O)Nc2cccc(C(F)(F)F)c2)cc1)N1CCC1	none
CCCCCn1c(NCc2ccco2)nc2ccccc21	Kir21 block -4.5
Cc1ccc(C(=O)N2CCCC(C(=O)c3cc(F)ccc3F)C2)s1 (configuration not stated)	Kir21 block -5
CCN1CCN(c2ccc(S(=O)(=O)N3CCCCC3)cc2NC(=O)Cc2ccc(Cl)c(Cl)c2)CC1	TRPC4 act 43
O=C(c1ccccc1)c1ccc(OCC(O)CN2CCOCC2)cc1 (configuration not stated)	none
COc1cc(COc2ccc3c(C)c(Cc4ccccc4)c(=O)oc3c2C)cc(OC)c1OC	none
O=C(CN1CCN(Cc2ccc3c(c2)OCO3)CC1)c1c[nH]c2ccccc12	none
N#CCCn1cc(CNCc2ccccc2)c(-c2cccc([N+](=O)[O-])c2)n1	TRPC4 block -6
COc1ccc(NC(=O)c2ccc(S(=O)(=O)N(C)C)cc2)cc1	none
Cc1ccc(-c2nc3cnccn3c2Nc2ccc3c(c2)OCO3)cc1	TRPC6 inhibitor -5.7
COc1cc(NC(=O)C2CCCCC2)c(OC)cc1NC(=O)c1ccco1	none
COC(=O)[C@@]12CCCCN1[C@H](c1ccc(-c3ccccc3)cc1)[C@@H]1C(=O)N(C)C(=O)[C@@H]12	TRPC4 potent 18
COC(=O)C1=C(CCc2ccccc2)NC(=O)NC1c1ccc(Cl)cc1 (configuration not stated)	TRPC4 potent 29
S=C(NCCc1ccccn1)Nc1ccccc1	none
O=[N+]([O-])c1ccc(-c2cn3nc(-c4ccccc4)c(-c4ccccc4)nc3n2)cc1	none
COc1ccc(/C=C2/Sc3ccc(C(=O)NCCN4CCCCCC4)cc3NC2=O)cc1	none
CC(=O)Nc1ccc(N/C(N)=N/c2nc(C)cc(C)n2)cc1	none
COc1ccc(-c2cc3nc(C)cc(-c4ccc(OC)cc4)n3n2)cc1	none
COc1ccccc1C(=O)C1CCCN(C(=O)c2ccccc2Cl)C1 (configuration not stated)	none
O=C(NC(=S)NNC(=O)c1cccs1)c1ccccc1	TRPC4 act 82
COc1ccc(C2c3c(ncn(CCCO)c3=N)Oc3ccc4ccccc4c32)cc1OC (configuration not stated)	none
Cc1cc(C)c2nc(C)cc(N/N=C/c3ccc(O)cc3)c2c1	TRPC4 block -6, Kir21 block -10
O=C1CC(NS(=O)(=O)c2cccs2)CN1c1cccc(F)c1 (configuration not stated)	none
Cc1onc(-c2ccccc2)c1C(=O)NC(C)c1ccc2c(c1)OCO2 (configuration not stated)	none
CCOC(=O)C1=NN(C(=O)COc2ccccc2)C(O)(c2ccc(Br)cc2)C1 (configuration not stated)	TRPC4 act 47
COc1ccc(N2CCN(CCCNC(=O)c3ccc(CS(=O)(=O)c4ccc(OC)cc4)o3)CC2)cc1	TRPC4 block -6
CCN1CCN(c2ccc(S(=O)(=O)N3CCOCC3)cc2NC(=O)C(C)Oc2cccc(Cl)c2)CC1 (configuration not stated)	TRPC4 act 101
O=C(c1ccc([N+](=O)[O-])s1)N1CCN(c2cccc(Cl)c2)CC1	TRPC4 block -6
CN(Cc1ccccc1O)CC1CCCN(CCc2ccc(Cl)cc2)C1 (configuration not stated)	Kir21 block -15
Cc1cccc2c1-c1sc(C(=O)NCCCN3CCCC(C)C3)cc1CO2 (configuration not stated)	TRPC4 act 48, Kir21 block -4.66
COc1ccc(S(=O)(=O)NCCSCc2ccco2)cc1Cl	Kir21 block -6.3

From PubChem
